Data set [1] is described as follows: Solubility in pH 6.5 buffer by HPLC based UV spectroscopy. The data set is classed as physicochemical.
Data set [2] deals with Plasmodium berghei. Nature of the data set: Antimalarial activity against Plasmodium berghei infected in mouse assessed as inhibition of parasitemia at 50 mg/kg, po administered as single dose measured on day 6 post drug exposure relative to untreated control. The data set is classed as functional. The following applies: 144 h. In outline: (§1)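 Two infected mice per compound were each given a single oral dose of 50 mg/kg, suspended in PEG400, on day 1 post-exposure. Parasitemia was assessed on days 3 and 6 post-exposure.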

The test system of data set [3] is Plasmodium berghei. Nature of the data set: Antimalarial activity against Plasmodium berghei infected in mouse assessed as inhibition of parasitemia at 50 mg/kg, po administered as single dose measured on day 3 post drug exposure relative to untreated control. Conditions: 72 h. It is filed as functional. In outline:
as §1

Data set [4] in a line: Liver blood index, ratio of EC50 for Plasmodium falciparum W2 to EC50 for Plasmodium berghei. The data set is classed as functional. Summed up:
(§2)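 Liver-stage EC50 measured in vitro against P. berghei. Liver blood index is the blood-stage EC50 divided by the P. berghei EC50, using either W2 or TM90-C2B as the blood-stage strain.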

Data set [5] relates to Plasmodium falciparum. Nature of the data set: Antimalarial activity against Plasmodium falciparum TM90-C2B. It is filed as functional, organism-based.
The test system of data set [6] is Plasmodium berghei. As to the kind of experiment: Antimalarial activity against Plasmodium berghei. The data set is classed as functional, organism-based. Summed up:
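In vitro liver-stage (exoerythrocytic) assay against P. berghei; the value is the EC50 (nM).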

The test system of a further data set is J774. As to the kind of experiment: Cytotoxicity against mouse J774 cells. It is filed as cell-based.
The subject of data set [7] is Plasmodium falciparum. Nature of the data set: Resistance index, ratio of EC50 for Plasmodium falciparum TM90-C2B to EC50 for Plasmodium falciparum W2. It is filed as functional.
The subject of data set [8] is Plasmodium falciparum. As to the kind of experiment: Antimalarial activity against Plasmodium falciparum W2. It is filed as functional, organism-based.
Data set [9] is described as follows: Liver blood index, ratio of EC50 for Plasmodium falciparum TM90-C2B to EC50 for Plasmodium berghei. It is filed as functional. In outline:
as §2

The test system of data set [10] is Plasmodium berghei. As to the kind of experiment: Antimalarial activity against GFP expressing Plasmodium berghei infected in mouse assessed as average time for mouse death at 10 mg/kg, po administered on days 3, 4 and 5 and measured on day 6 post drug exposure by Giemsa staining based modified Thompson test. It is filed as functional.
Data set [11] concerns Plasmodium berghei. Nature of the data set: Antimalarial activity against GFP expressing Plasmodium berghei infected in mouse assessed as inhibition of parasitemia at 10 mg/kg, po administered on days 3, 4 and 5 and measured on day 6 post drug exposure by Giemsa staining based modified Thompson test. The data set is classed as functional. The following applies: 144 h.
Data set [12] has as its system Plasmodium berghei. Nature of the data set: Antimalarial activity against GFP expressing Plasmodium berghei infected in mouse assessed as inhibition of parasitemia at 10 mg/kg, po administered on days 3, 4 and 5 and measured on day 13 post drug exposure by Giemsa staining based modified Thompson test. The data set is classed as functional, organism-based.

pEC50: −log10 of the molar value. The source made the active and inactive calls. The rule behind the calls is not given here.

As for `CCCCc1cc2c(=O)c(C(=O)NCCO)c[nH]c2cc1OCCOc1ccccc1`, the solubility (commonly the concentration that dissolves in the medium under given conditions) in data set [1] was > 20 µM. Besides, the inhibition in vivo (as a rule, the percentage by which the read-out fell short of the control) at 50 mg/kg in the data set on Plasmodium berghei [2] was < 1%; in the data set on Plasmodium berghei [3], 40%. Also, the Ratio EC50 in data set [4] was 19.8; with Plasmodium falciparum [7], 23.3; in data set [9], 460. The pEC50 (in general, the EC50 on a negative log10 scale, so that one unit is a factor of ten) was 5.23 with Plasmodium falciparum [5], 7.89 in the data set on Plasmodium berghei [6], < 4.70 in the data set with J774 and 6.60 with Plasmodium falciparum [8].

For `CCCCc1cc2c(=O)c(C(=O)OC)c[nH]c2cc1OCCOc1ccccc1`, the inhibition in vivo at 50 mg/kg with Plasmodium berghei [2] was 49%; in the data set with Plasmodium berghei [3], 76.9%. In addition, the Ratio EC50 in [4] is 0.75; in the data set with Plasmodium falciparum [7], 202; in data set [9], 152. For the same molecule, in the data set with Plasmodium berghei [10], the Time amounted to 13 days. In addition, the negative-log EC50 (pEC50) in the data set on Plasmodium falciparum [5] was 8.10; in the data set with Plasmodium berghei [6], 10.28; in the data set with J774, < 4.70; in the data set on Plasmodium falciparum [8], 10.41. Also, the inhibition in vivo at 10 mg/kg with Plasmodium berghei [11] was < 1%.

`CCCCc1cc2c(=O)c(CC)c[nH]c2cc1OCCOc1ccccc1`: the inhibition in vivo at 50 mg/kg came out at 17.7% in the data set with Plasmodium berghei [2] and 69.2% in the data set on Plasmodium berghei [3]. The results for the Ratio EC50 (in data set [4]; with Plasmodium falciparum [7]; in data set [9]) were 0.166, 4.36 and 0.725, respectively. Moreover, the pEC50 was 8.72 in the data set on Plasmodium falciparum [5], 8.58 with Plasmodium berghei [6], 6.44 with J774 and 9.36 in the data set with Plasmodium falciparum [8].

In the case of `COC(=O)c1c[nH]c2ccc(OCCCc3ccccc3)cc2c1=O`, the inhibition in vivo at 50 mg/kg with Plasmodium berghei [2] is < 1%; in the data set on Plasmodium berghei [3], 76.9%. For the same molecule, the Ratio EC50 was 1.3 in [4], 255 in the data set with Plasmodium falciparum [7] and 331 in data set [9]. Further, the pEC50 was 5.44 with Plasmodium falciparum [5], 7.95 with Plasmodium berghei [6], 4.77 in the data set on J774 and 7.84 in the data set on Plasmodium falciparum [8].

As for `CCCCc1cc2c(=O)c(Br)c(C)[nH]c2cc1OCCOc1ccccc1`, the inhibition in vivo at 50 mg/kg with Plasmodium berghei [2] was determined as 49.5%; with Plasmodium berghei [3] it was 100%. The Ratio EC50 was found to be 1.23 in [4], 4.69 with Plasmodium falciparum [7] and 5.75 in data set [9]. Moreover, the Time in the data set on Plasmodium berghei [10] was 13 days. Moreover, the pEC50 was 7.91 with Plasmodium falciparum [5], 8.67 with Plasmodium berghei [6], < 5.00 in the data set with J774 and 8.59 with Plasmodium falciparum [8]. The outcome in the data set on Plasmodium berghei [12] was inactive. Further, in the data set on Plasmodium berghei [11], the inhibition in vivo at 10 mg/kg amounted to 61%.

As to `COC(=O)c1c[nH]c2cc(Oc3ccccc3)ccc2c1=O`, the inhibition in vivo at 50 mg/kg in the data set with Plasmodium berghei [2] turned out to be 29.8%; in the data set with Plasmodium berghei [3], 40%. Moreover, the values for the Ratio EC50 (in data set [4]; in the data set with Plasmodium falciparum [7]; in data set [9]) were 0.15, 117 and 17.7, respectively. Moreover, the pEC50 was 5.71 in the data set on Plasmodium falciparum [5], 6.96 in the data set on Plasmodium berghei [6], 5.04 in the data set with J774 and 7.78 in the data set on Plasmodium falciparum [8].

Take `CCCCc1cc2c(=O)c(I)c(C)[nH]c2cc1OCCOc1ccccc1`: the results for the inhibition in vivo at 50 mg/kg with Plasmodium berghei [2] and with Plasmodium berghei [3] were 19.6% and 53.9%, respectively. In addition, the results for the pEC50 in the data set on Plasmodium falciparum [5] and in the data set with Plasmodium falciparum [8] were 8.23 and 9.06, respectively. Moreover, the “Ratio EC50” value in the data set with Plasmodium falciparum [7] is reported as 6.77.

In the case of `COC(=O)c1c[nH]c2cc(OCCCc3ccccc3)ccc2c1=O`, the inhibition in vivo at 50 mg/kg with Plasmodium berghei [2] was 47.1%; in the data set with Plasmodium berghei [3], 69.2%. In addition, the Ratio EC50 is 0.14 in data set [4] and >1100 with Plasmodium falciparum [7]. The negative logarithm of the EC50 (pEC50) in the data set with Plasmodium falciparum [5] was < 6.11; in the data set on Plasmodium berghei [6], 8.28; with J774, 5.83; in the data set with Plasmodium falciparum [8] it was 9.15.

Consider `COC(=O)c1c[nH]c2ccc(OCCc3ccccc3)cc2c1=O`, for which the values for the inhibition in vivo at 50 mg/kg in the data set on Plasmodium berghei [2] and with Plasmodium berghei [3] were < 1% and 7.69%, respectively. The Ratio EC50 in data set [4] is 3.53; with Plasmodium falciparum [7], 124; in data set [9] it was 438. The pEC50 is 5.52 in the data set on Plasmodium falciparum [5], 8.16 in the data set with Plasmodium berghei [6], 5.66 in the data set on J774 and 7.61 in the data set on Plasmodium falciparum [8].

As to `COC(=O)c1c[nH]c2cc(OCCOc3ccccc3)c(Cl)cc2c1=O`, the inhibition in vivo at 50 mg/kg in the data set with Plasmodium berghei [2] and in the data set with Plasmodium berghei [3] was < 1% in each case. In addition, the figures for the Ratio EC50 (in data set [4]; in the data set with Plasmodium falciparum [7]; in data set [9]) were 158, 62.1 and 9790, respectively. The negative-log EC50 (pEC50) in the data set with Plasmodium falciparum [5] is 6.21; in the data set with Plasmodium berghei [6] it was 10.20; with J774, < 4.70; in the data set with Plasmodium falciparum [8], 8.00.

Turning to `COC(=O)c1c[nH]c2cc(OCCc3ccccc3)ccc2c1=O`, the values for the inhibition in vivo at 50 mg/kg with Plasmodium berghei [2] and in the data set on Plasmodium berghei [3] were < 1% and 60%, respectively. The pEC50 with Plasmodium falciparum [5] was 5.11; in the data set on J774 it was 4.76; in the data set on Plasmodium falciparum [8], 6.86. In the data set on Plasmodium falciparum [7], the “Ratio EC50” value is 55.7.

Regarding `COC(=O)c1c[nH]c2ccc(OCc3ccccc3)cc2c1=O`, in the data set on Plasmodium berghei [2], the inhibition in vivo at 50 mg/kg is < 1%. In addition, the Ratio EC50 in [4] was 0.091; in [9] it was 8.66. The pEC50 was 5.96 in the data set on Plasmodium falciparum [5], 6.90 in the data set on Plasmodium berghei [6], 5.12 with J774 and 7.94 with Plasmodium falciparum [8].

`CCCCc1cc2c(=O)c(C(=O)NC)c[nH]c2cc1OCCOc1ccccc1`: the results for the Ratio EC50 (in data set [4]; with Plasmodium falciparum [7]; in data set [9]) were 4.63, 299 and 1390, respectively. Moreover, the pEC50 in the data set with Plasmodium falciparum [5] is 5.40; in the data set on Plasmodium berghei [6] it was 8.54; in the data set with J774, < 4.70; in the data set on Plasmodium falciparum [8] it was 7.88.

As to `O=C1C(O)=C([C@H]2CC[C@H](c3ccc(Cl)cc3)CC2)C(=O)c2ccccc21` [ATOVAQUONE], in the data set with Plasmodium berghei [10], the Time was 30 days.

Source of the values: ChEMBL document CHEMBL4425110, “ICI 56,780 Optimization: Structure-Activity Relationship Studies of 7-(2-Phenoxyethoxy)-4(1H)-quinolones with Antimalarial Activity” (J Med Chem, 2016).
